An excerpt weighted towards active compounds, which were near 1.6% of everything screened.
Mac1 fbg enh: enhancers of CD11b/CD18 adhesion to fibrinogen, primary screen, K562 cells, luminescence. 93,000 compounds, 0.07% hits. ATPlite luminescence. AID 1499, 2009. activation, % at 10 µM. Integrin beta-2 (Homo sapiens) + Integrin alpha-M (Homo sapiens), P05107+P11215;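 active = 10 µM primary screen giving 50% or more activity, confirmed by 40% or more on retest at that dose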
sEH inhibitor: soluble epoxide hydrolase inhibitors, primary screen, biochemical, human sEH | 91,000 compounds, 0.34% hits | recombinant human sEH enzymatic activity assay | AID 707, 2007 | inhibition, % at 2 µM | Bifunctional epoxide hydrolase 2 (Homo sapiens), P34913; in the data active = inhibition above about 80%
Target sequence (P34913 whole entry, looked up): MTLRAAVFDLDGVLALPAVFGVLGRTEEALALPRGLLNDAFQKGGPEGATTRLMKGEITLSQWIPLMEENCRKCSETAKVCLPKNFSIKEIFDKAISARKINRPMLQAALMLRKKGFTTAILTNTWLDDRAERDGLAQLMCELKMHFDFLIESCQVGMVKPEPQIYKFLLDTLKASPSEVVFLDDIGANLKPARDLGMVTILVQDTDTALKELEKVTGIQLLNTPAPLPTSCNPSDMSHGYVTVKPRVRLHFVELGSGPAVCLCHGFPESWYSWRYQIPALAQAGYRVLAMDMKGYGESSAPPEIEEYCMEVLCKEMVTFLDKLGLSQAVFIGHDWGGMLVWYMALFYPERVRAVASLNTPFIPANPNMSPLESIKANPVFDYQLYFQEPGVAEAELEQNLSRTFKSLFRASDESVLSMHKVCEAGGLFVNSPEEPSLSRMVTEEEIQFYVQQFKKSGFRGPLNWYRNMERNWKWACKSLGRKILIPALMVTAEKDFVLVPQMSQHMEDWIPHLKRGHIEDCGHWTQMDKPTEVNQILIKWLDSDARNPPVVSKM
CD11b adhes inh: inhibitors of CD11b/CD18 adhesion to fibrinogen, primary screen, K562 cells, luminescence; Integrin beta-2 (Homo sapiens) + Integrin alpha-M (Homo sapiens), P05107+P11215; inhibition, % at 10 µM; ATPlite luminescence; Mn2+ added to activate the integrin; 93,000 compounds, 0.54% hits;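 active = primary inhibition of 50% or more at 10 µM, then 40% or more on retest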
HIV Rev-RRE inh: HIV-1 Rev-RRE binding inhibitors, primary screen, biochemical, FRET, protein-RNA interaction; AID 704, 2007; inhibition, % at 8 µM; 97,000 compounds, 0.79% hits; Rev peptide-RRE RNA binding;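 active = inhibition above the screen-wide mean plus 3 SD, cut at about 35% in these data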
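Assay system: Labelled RRE RNA duplex and labelled Rev peptide | Times: 5 min preincubation and 15 min binding, 25 °C | Detection: FRET, ex 480 nm, em 540 and 671 nm | Evaluation: % inhibition of FRET ratio versus controls | Benchmarks: DMSO wells as 0% and neomycin B wells as 100% inhibition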
Smad3 inh: Smad3/FoxH1 peptide binding inhibitors, primary screen, biochemical, TR-FRET. TR-FRET Smad3/Dy647-FoxH1 peptide binding, europium anti-His. inhibition, % at 25 µM. 88,000 compounds, 0.29% hits. AID 630, 2007;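 active = compounds that reduce the energy-transfer binding signal between the protein and its labelled peptide by more than half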
sEH activator: soluble epoxide hydrolase activators, primary screen, biochemical, human sEH. purified human sEH enzymatic activity, activator screen. 91,000 compounds, 0.04% hits. Bifunctional epoxide hydrolase 2 (Homo sapiens), P34913. activation, % at 2 µM; in the data active = activation above about 37%
Each line names hits and unclear results; the compound was inactive in the other large screens; [ ] = remark or other dose.

Cn1c(CSc2ncccn2)nnc1SCC(=O)N1CCCCC1	none (no result: sEH inhibitor, HIV Rev-RRE inh, sEH activator)
CNc1nnc(-c2cc3cc(Cl)ccc3oc2=O)s1	HIV Rev-RRE inh 79.4
Cc1oc(-c2ccccc2F)nc1CN1CCC(C(=O)NC2CCCc3ccccc32)CC1 (configuration not stated)	none (no result: sEH inhibitor, Smad3 inh, sEH activator)
C/C(=N\NS(=O)(=O)c1ccc(C)cc1)P(=O)(O)O	none (no result: Mac1 fbg enh, sEH inhibitor, CD11b adhes inh, HIV Rev-RRE inh, sEH activator)
O=C(NCCC1=CCCCC1)C1CCCN(c2nc3ccccc3o2)C1 (configuration not stated)	sEH inhibitor 96.4 (no result: Mac1 fbg enh, CD11b adhes inh)
c1ccc(-c2nnc(CN3CCCc4ccccc43)o2)cc1	HIV Rev-RRE inh 83.5[fluorescence artefact?]
O=C(O)C1CCCN1c1ncnc2ccccc12 (configuration not stated)	none
COC(=O)c1sc(S(=O)(=O)Nc2ccc(Br)cc2)c(C(=O)OC)c1C	CD11b adhes inh 90.7 (no result: sEH inhibitor, HIV Rev-RRE inh, Smad3 inh, sEH activator)
NC[C@H]1O[C@H](n2cnc3c(=O)[nH]c(N)nc32)[C@@H](O)[C@@H]1O	none (no result: Mac1 fbg enh, sEH inhibitor, CD11b adhes inh, HIV Rev-RRE inh, sEH activator)
Cc1c(C(=O)Nc2nccs2)sc2nc(-c3cccs3)cc(C(F)(F)F)c12	none (no result: Mac1 fbg enh, CD11b adhes inh)
Cc1ccccc1C(=O)N1CCN(c2ccc(NC(=O)CSc3ccc(Cl)cc3)cc2)CC1	sEH inhibitor 85.8 (no result: Mac1 fbg enh, CD11b adhes inh, Smad3 inh)
CC(=O)[C@H]1[C@@H]2C(=O)N(c3cccc(Cl)c3)C(=O)[C@@H]2[C@H]2c3ccccc3C=CN21	HIV Rev-RRE inh 59.7 (no result: sEH inhibitor, sEH activator)
O=[N+]([O-])c1cccc(/C=C/c2nc(C=Nc3ccc4ccccc4c3)c(O)o2)c1	HIV Rev-RRE inh 48.5 (no result: Mac1 fbg enh, CD11b adhes inh, Smad3 inh)
COc1ccc(C=Nc2c(O)ccc3ccccc23)cc1OC	none (no result: Mac1 fbg enh, sEH inhibitor, CD11b adhes inh, HIV Rev-RRE inh, sEH activator)
Cc1cc(NCCCn2ccnc2)n2ncc(-c3ccccc3)c2n1	CD11b adhes inh 50.4
CC(=O)c1cccc(NC(=O)CN(c2ccccc2)S(C)(=O)=O)c1	Smad3 inh 58.4 (no result: sEH inhibitor, HIV Rev-RRE inh, sEH activator)
Cc1ccc(/C=C2\CCC3=C2OC(N)=C(C#N)C3c2ccc(C)cc2)cc1 (configuration not stated)	HIV Rev-RRE inh 138.4[fluorescence artefact?] (no result: Smad3 inh)
O=C(NCC(c1cccs1)N1CCOCC1)c1ccccc1NS(=O)(=O)c1ccc(Cl)cc1 (configuration not stated)	CD11b adhes inh 79.2 (no result: sEH inhibitor, HIV Rev-RRE inh, Smad3 inh, sEH activator)
CC(=O)[C@@H]1[C@@H]2C(=O)N(C3CCCCC3)C(=O)[C@@H]2C2c3ccccc3C=CN21 (some centres not stated)	HIV Rev-RRE inh 41.4
O=C(O)c1cnc(-c2ccccc2)nc1Sc1ccc(Cl)cc1	CD11b adhes inh 90.5 (no result: Smad3 inh)
CC1CCCCN1c1ncnc2ccccc12 (configuration not stated)	CD11b adhes inh 69.4 (no result: Smad3 inh)
O=C(O)CSC1=NCCN1	none (no result: Mac1 fbg enh, sEH inhibitor, CD11b adhes inh, HIV Rev-RRE inh, sEH activator)
Cc1ccccc1-c1nc(CN2CCC(C(=O)NCCC3=CCCCC3)CC2)c(C)o1	sEH inhibitor 93.4
CN(C)Cc1cc(C(C)(C)C)ccc1-c1ccc(C(C)(C)C)cc1CN(C)C	Smad3 inh 69.9 (no result: Mac1 fbg enh, sEH inhibitor, CD11b adhes inh, HIV Rev-RRE inh, sEH activator)
Cc1ccc(C(=O)C(C)OC(=O)c2n[nH]c(=O)c3ccccc23)cc1 (configuration not stated)	none (no result: Smad3 inh)
CN(C)Cc1cc(C(C)(C)C)cc(CN(C)C)c1O	none (no result: Mac1 fbg enh, sEH inhibitor, CD11b adhes inh, HIV Rev-RRE inh, sEH activator)
CCN(CC)c1ccc(N=Cc2ccc(N(CC)CC)cc2O)cc1	HIV Rev-RRE inh 96.0[fluorescence artefact?]
CC(=O)[C@H]1[C@H](C#N)C[C@H]2[C@@H]3CC=C4C[C@@H](O)CC[C@]4(C)[C@H]3CC[C@@]21C	none (no result: Mac1 fbg enh, sEH inhibitor, CD11b adhes inh, HIV Rev-RRE inh, sEH activator)
CCC(=O)Nc1ccc(N2CCN(C(=O)c3ccccc3C)CC2)cc1	none
Cc1cc(SCC(=O)c2cc3ccccc3o2)nc2ccccc12	HIV Rev-RRE inh 45.9 (no result: Mac1 fbg enh, CD11b adhes inh)
C[N+]1([C@H](CO)Cc2c[nH]c3ccccc23)Cc2ccccc2C1	none (no result: Mac1 fbg enh, sEH inhibitor, CD11b adhes inh, HIV Rev-RRE inh, sEH activator)
O=C(NCCc1ccccc1)C1CCN(c2nc3ccccc3o2)CC1	none

High-throughput results (PubChem)
